The source of these data is ChEMBL document CHEMBL1955761, “Privileged scaffolds or promiscuous binders: a comparative study on rhodanines and related heterocycles in medicinal chemistry” (J Med Chem, 2012).

Active and inactive are the calls of the source.

One assay concerns Dengue virus. The assay is described as follows: Inhibition of Dengue virus NS2B-NS3 protease using Abz-NleKRRS-3-(NO2)Y as substrate at 50 uM preincubated for 15 mins measured every sec for 15 mins by fluorimetric analysis.
For the next assay, the target named is Prothrombin (Bos taurus) (UniProt P00735). The assay is described as follows: Inhibition of bovine plasma thrombin using Boc-Val-Pro-Arg-AMC as substrate at 25 uM preincubated for 15 mins measured after 10 mins by fluorimetric assay. Put shortly: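 Purchased bovine plasma thrombin at 10 nM final, preincubated 15 min with 25 μM inhibitor; reaction started with 50 μM substrate. Buffer 50 mM Tris-HCl pH 7.5, 150 mM NaCl, 0.05% Tween 20. Triplicate, averaged.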

Assay [1] deals with Escherichia coli. The assay is described as follows: Inhibition of Escherichia coli MurA using PEP as substrate assessed as inorganic phosphate release at 25 uM preincubated for 10 mins measured after 60 mins […].
In assay [2] the test system is Escherichia coli. The assay can be described thus: Inhibition of Escherichia coli MetAP at 10 uM after 15 mins by fluorescence analysis.

As a reminder, the inhibition is the relative decrease from the control value, in per cent. Take `C/C(=C1/SC(=S)NC1=O)c1cccs1`: the inhibition with Dengue virus turned out to be 45%; against Prothrombin (Bos taurus) it was 17%; in the assay on Escherichia coli [1], 11%. For the same molecule, the inhibition entry in the assay with Escherichia coli [2] is “inactive”.

With `Cc1ccc(/C=C2\SC(O)=NC2=O)cc1`, the inhibition was 17% in the assay on Dengue virus and 18% at Prothrombin (Bos taurus). In addition, the inhibition entry in the assay on Escherichia coli [1] and with Escherichia coli [2] was “inactive” each time.

Molecule `O=C1NC(=O)/C(=C/c2c(F)c(F)c(F)c(F)c2F)S1` displayed an inhibition in the assay on Dengue virus of 12%. In addition, the inhibition entry at Prothrombin (Bos taurus), in the assay with Escherichia coli [1] and in the assay on Escherichia coli [2] was “inactive” each time.

`COc1ccc(/C=C2\SC(=S)NC2=O)cc1`: the inhibition came out at 42% with Dengue virus and 16% against Prothrombin (Bos taurus). Further, the inhibition result in the assay with Escherichia coli [1] and in the assay on Escherichia coli [2] was “inactive” each time.

Consider `O=C1NC(=S)S/C1=C\c1cccs1`, for which the values for the inhibition in the assay with Dengue virus and on Prothrombin (Bos taurus) were 44% and 18%, respectively. The inhibition result with Escherichia coli [1] and in the assay on Escherichia coli [2] was “inactive” throughout.

With `COc1ccc(/C=C/C=C2\SC(=S)NC2=O)cc1`, the inhibition in the assay with Dengue virus turned out to be 51%; against Prothrombin (Bos taurus), 20%; with Escherichia coli [1] it was 62%; in the assay with Escherichia coli [2] it was 12%.

`O=C1NC(=S)NC1=C(c1ccccc1)c1ccccc1`: the inhibition result with Dengue virus, on Prothrombin (Bos taurus) and in the assay on Escherichia coli [1] was “inactive” throughout. This molecule showed an inhibition in the assay on Escherichia coli [2] of 24%.

For the molecule `C/C(=C1/NC(=S)NC1=O)c1ccc2ccccc2c1`, the inhibition came to 33% in the assay with Dengue virus, 10% at Prothrombin (Bos taurus) and 15% in the assay with Escherichia coli [2]. Besides, in the assay on Escherichia coli [1], the inhibition entry was “inactive”.

Regarding `CC(=O)N1C(=S)NC(=O)[C@@H]1CCC(N)=O`, the inhibition entry in the assay on Dengue virus, on Prothrombin (Bos taurus) and in the assay on Escherichia coli [1] was “inactive” throughout. Also, the inhibition in the assay with Escherichia coli [2] is 13%.

In the case of `O=C1NC(=S)N/C1=C\c1c(F)c(F)c(F)c(F)c1F`, the inhibition in the assay on Dengue virus worked out at 24%; against Prothrombin (Bos taurus), 29%; in the assay with Escherichia coli [1], 17%; in the assay on Escherichia coli [2], 13%.

For `Cc1ccc(/C=C2\NC(=S)NC2=O)cc1`, the inhibition in the assay with Dengue virus came to 31%; on Prothrombin (Bos taurus), 14%; in the assay with Escherichia coli [2] it was 15%. Also, the inhibition entry in the assay on Escherichia coli [1] is “inactive”.

In the assay on Dengue virus, `COc1ccc(/C=C2\NC(=O)NC2=O)cc1OC` showed an inhibition of 18%. Moreover, the inhibition entry at Prothrombin (Bos taurus), with Escherichia coli [1] and in the assay with Escherichia coli [2] was “inactive” throughout.

Turning to `CCC/C=C/C1NC(=S)NC1=O` (stereo not drawn), the inhibition result in the assay on Dengue virus is “inactive”. Besides, the inhibition at Prothrombin (Bos taurus) is 14%; in the assay with Escherichia coli [1] it was 77%; in the assay with Escherichia coli [2], 19%.

As to `O=C1NC(=S)N/C1=C\c1cc2ccccc2[nH]1`, the values for the inhibition in the assay on Dengue virus, against Prothrombin (Bos taurus) and in the assay with Escherichia coli [1] were 44%, 23% and 15%, respectively. Further, the inhibition result with Escherichia coli [2] is “inactive”.

With `O=C1NC(=S)NC1Cc1cccs1` (stereo not drawn), the inhibition result in the assay with Dengue virus, on Prothrombin (Bos taurus), in the assay on Escherichia coli [1] and in the assay on Escherichia coli [2] was “inactive” each time.

Consider `O=C1CNC(=O)N1`, for which the inhibition entry with Dengue virus, at Prothrombin (Bos taurus), in the assay on Escherichia coli [1] and in the assay with Escherichia coli [2] was “inactive” each time.

As to `O=C1NC(=S)N/C1=C\c1ccc2ccccc2c1`, the inhibition with Dengue virus came to 46%; against Prothrombin (Bos taurus), 27%; in the assay with Escherichia coli [1] it was 32%; in the assay on Escherichia coli [2] it was 15%.

As for `COc1ccccc1/C=C1\NC(=O)NC1=O`, the inhibition in the assay on Dengue virus turned out to be 18%. The inhibition result on Prothrombin (Bos taurus), in the assay with Escherichia coli [1] and in the assay on Escherichia coli [2] was “inactive” each time.

Consider `O=C1NC(=S)N[C@H]1Cc1c[nH]c2ccccc12`, for which the inhibition result with Dengue virus and on Prothrombin (Bos taurus) was “inactive” in each case. In addition, the inhibition with Escherichia coli [1] was determined as 11%; in the assay with Escherichia coli [2] it was 13%.

For `O=C1NC(=S)S/C1=C\c1cccc(O)c1`, the inhibition in the assay on Dengue virus came to 29%; at Prothrombin (Bos taurus), 15%; in the assay with Escherichia coli [1], 58%; in the assay on Escherichia coli [2], 12%.

With `O=C1NC(=S)S/C1=C\c1ccc(Cl)cc1Cl`, the inhibition in the assay on Dengue virus came out at 46%; at Prothrombin (Bos taurus), 23%; with Escherichia coli [1] it was 15%. The inhibition result in the assay on Escherichia coli [2] was “inactive”.

Regarding `CN(C)c1ccc(/C=C2\SC(=S)NC2=O)cc1`, the inhibition came to 36% in the assay with Dengue virus, 21% at Prothrombin (Bos taurus) and 15% in the assay with Escherichia coli [1]. Also, the inhibition entry in the assay with Escherichia coli [2] is “inactive”.

Regarding `O=C1NC(=O)/C(=C/c2ccc(Cl)s2)N1`, the values for the inhibition in the assay on Dengue virus, on Prothrombin (Bos taurus) and in the assay with Escherichia coli [1] were 16%, 25% and 38%, respectively. Also, the inhibition result in the assay on Escherichia coli [2] is “inactive”.

Regarding `N#Cc1ccc(/C=C2\NC(=S)NC2=O)cc1`, the inhibition in the assay with Dengue virus came to 37%; at Prothrombin (Bos taurus), 11%. The inhibition result in the assay with Escherichia coli [1] and in the assay on Escherichia coli [2] was “inactive” in each case.

For `O=C1NC(=O)/C(=C/c2ccc3ccccc3c2)S1`, the inhibition entry with Dengue virus, with Escherichia coli [1] and with Escherichia coli [2] was “inactive” each time. This molecule also yielded an inhibition at Prothrombin (Bos taurus) of 19%.

As to `O=C1NC(=O)/C(=C/c2cccc(O)c2)N1`, the inhibition amounted to 27% with Dengue virus and 12% against Prothrombin (Bos taurus). The inhibition result in the assay with Escherichia coli [1] and in the assay with Escherichia coli [2] was “inactive” throughout.

In the case of `Cc1ccc(/C=C2\NC(=O)NC2=O)cc1`, the inhibition entry with Dengue virus, on Prothrombin (Bos taurus) and in the assay on Escherichia coli [1] was “inactive” in each case. In the assay on Escherichia coli [2], this molecule registered an inhibition of 11%.

On to `O=C1NC(=S)N/C1=C1/CCOc2ccccc21`, for which the inhibition in the assay with Dengue virus worked out at 43%; at Prothrombin (Bos taurus), 18%; in the assay with Escherichia coli [1], 43%; in the assay on Escherichia coli [2], 28%.

On to `CC(=O)N1C(=S)NC(=O)[C@@H]1Cc1ccc(O)cc1`, for which the inhibition entry with Dengue virus, on Prothrombin (Bos taurus), in the assay with Escherichia coli [1] and with Escherichia coli [2] was “inactive” in each case.

On to `C/C(=C1/NC(=S)NC1=O)c1ccc(F)cc1`, for which the inhibition result with Dengue virus was “inactive”. The values for the inhibition against Prothrombin (Bos taurus), in the assay with Escherichia coli [1] and with Escherichia coli [2] were 23%, 29% and 18%, respectively.

Turning to `CN(C)c1ccc(/C=C2\NC(=O)NC2=O)cc1`, the inhibition in the assay on Dengue virus was 29%; against Prothrombin (Bos taurus), 16%. Moreover, the inhibition result in the assay on Escherichia coli [1] and in the assay on Escherichia coli [2] was “inactive” throughout.

`O=C1NC(=O)/C(=C/c2cccc(O)c2)S1`: the values for the inhibition in the assay with Dengue virus and in the assay on Escherichia coli [2] were 18% and 11%, respectively. The inhibition entry on Prothrombin (Bos taurus) and in the assay on Escherichia coli [1] was “inactive” in each case.

Take `O=C1NC(=S)N/C1=C\c1ccc(O)cc1`: the inhibition in the assay on Dengue virus was 48%; against Prothrombin (Bos taurus), 39%; in the assay on Escherichia coli [1], 11%. For the same molecule, the inhibition result in the assay with Escherichia coli [2] is “inactive”.

For the molecule `O=C1NC(=O)C(Cc2ccc(O)c(O)c2)N1` (stereo not drawn), the inhibition result with Dengue virus and on Prothrombin (Bos taurus) was “inactive” each time. The inhibition in the assay on Escherichia coli [1] stood at 79%; with Escherichia coli [2], 84%.

The molecule `Cc1ccc(/C=C2\SC(=S)NC2=O)cc1` registered an inhibition at Prothrombin (Bos taurus) of 23%.

In the case of `COc1cc(/C=C2\NC(=O)NC2=O)ccc1O`, the results for the inhibition in the assay on Dengue virus and in the assay with Escherichia coli [1] were 13% and 17%, respectively. The inhibition entry on Prothrombin (Bos taurus) and in the assay with Escherichia coli [2] was “inactive” in each case.

Take `C/C(=C1/NC(=S)NC1=O)c1cccs1`: the inhibition came to 43% in the assay on Dengue virus, 20% at Prothrombin (Bos taurus), 50% with Escherichia coli [1] and 42% with Escherichia coli [2].

Consider `O=C1NC(=S)N/C1=C\c1ccc(Cl)cc1Cl`, for which the inhibition with Dengue virus came to 41%; against Prothrombin (Bos taurus), 20%; in the assay on Escherichia coli [1], 22%; with Escherichia coli [2] it was 15%.

As for `O=C1NC(=S)S/C1=C\c1cc(Br)cs1`, the inhibition is 47% in the assay with Dengue virus, 21% on Prothrombin (Bos taurus) and 18% in the assay on Escherichia coli [1]. The inhibition result with Escherichia coli [2] was “inactive”.

As to `O=C1NC(=S)S/C1=C1/CCOc2ccccc21`, the figures for the inhibition with Dengue virus and against Prothrombin (Bos taurus) were 44% and 18%, respectively. Moreover, the inhibition entry in the assay on Escherichia coli [1] and in the assay with Escherichia coli [2] was “inactive” in each case.

With `COc1cc(/C=C2\NC(=S)NC2=O)ccc1O`, the inhibition in the assay on Dengue virus is 38%; against Prothrombin (Bos taurus) it was 23%; in the assay with Escherichia coli [1], 72%; with Escherichia coli [2], 26%.

For the molecule `O=C1NC(=O)/C(=C/c2ccc(Br)s2)N1`, the inhibition in the assay with Dengue virus and against Prothrombin (Bos taurus) was 22% throughout. The inhibition entry in the assay with Escherichia coli [1] and in the assay with Escherichia coli [2] was “inactive” each time.

As for `O=C1NC(=S)S/C1=C\c1sccc1Br`, the results for the inhibition in the assay with Dengue virus, at Prothrombin (Bos taurus) and in the assay with Escherichia coli [1] were 60%, 24% and 20%, respectively. In the assay on Escherichia coli [2], the inhibition entry is “inactive”.

As for `O=C1NC(=O)/C(=C/c2c(F)c(F)c(F)c(F)c2F)N1`, the inhibition in the assay with Dengue virus came to 14%; against Prothrombin (Bos taurus), 18%; in the assay with Escherichia coli [1] it was 18%. Besides, the inhibition entry in the assay with Escherichia coli [2] is “inactive”.

`O=C1NC(=S)S/C1=C\c1ccc(Cl)s1`: the inhibition in the assay on Dengue virus was 54%; against Prothrombin (Bos taurus), 27%; in the assay on Escherichia coli [1], 13%. The inhibition entry in the assay with Escherichia coli [2] is “inactive”.

As for `O=C1NC(=S)S/C1=C\c1ccccn1`, on Prothrombin (Bos taurus), the inhibition entry was “inactive”.
